In ChEMBL document CHEMBL1255333, “Comparison of the in vitro efficacies of moxifloxacin and amoxicillin against Listeria monocytogenes” (2008):
Activity calls are given as the source filed them.

Key:
Listeria monocytogenes [1] = experiment: Antibacterial activity against extracellular Listeria monocytogenes EGDe at MIC by time-kill study; type: functional, organism-based
Outline: (§1)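 EGDe inoculum of 5 x 10^8 bacteria in Mueller-Hinton broth at 37°C. Antibiotic was added at 1x, 4x, 8x or 400x MIC. Counts were done in triplicate at set times by plating serial 10-fold dilutions on BHI agar, with or without 2 µg/ml moxifloxacin, for 48 h. Results are CFU/ml, means ± SE of three experiments. Bactericidal was defined as a >3-log10 drop at 24 h.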

Listeria monocytogenes [2] = experiment: Antibacterial activity against extracellular Listeria monocytogenes EGDe at four times of MIC by time-kill study; type: functional, organism-based; outline: as §1
Listeria monocytogenes [3] = experiment: Antibacterial activity against extracellular Listeria monocytogenes EGDe at 400 times of MIC by time-kill study; type: functional, organism-based; outline: as §1
Listeria monocytogenes [4] = experiment: Antibacterial activity against intracellular Listeria monocytogenes EGDe infected in bone marrow-derived BALB/c mouse macrophage assessed as reduction in the formation of filopodium-like projections at >= MIC after 48 hrs by microscopy; type: functional, organism-based
Listeria monocytogenes [5] = experiment: Antibacterial activity against intracellular Listeria monocytogenes EGDe infected in bone marrow-derived BALB/c mouse macrophage assessed as reduction in bacterial count at four-eitght times of MIC after 3 hrs; type: functional, organism-based
Outline: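 Bone marrow macrophages from BALB/c mice (7-8 weeks) were differentiated for 7 days in RPMI 1640 with 10% decomplemented FCS and 10% L-cell medium, at 37°C and 10% CO2. Cells at 3 x 10^5/ml were infected for 15 min at a bacteria:macrophage ratio of 10:1, washed, and preincubated for 45 min. They were then given antibiotic for up to 24 h, lysed in 0.1% Triton X-100, and plated in triplicate. Results are CFU/well, means ± SE of three experiments.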

Listeria monocytogenes [6] = experiment: Antibacterial activity against intracellular Listeria monocytogenes EGDe infected in bone marrow-derived BALB/c mouse macrophage assessed as prevention of bacterial release and spread of infection by preventing macrophage lysis after 24 hrs; type: functional, organism-based
Listeria monocytogenes [7] = experiment: Antibacterial activity against intracellular Listeria monocytogenes EGDe infected in bone marrow-derived BALB/c mouse macrophage assessed as reduction in the number of infected macrophages after 3 hrs; type: functional, organism-based
Outline: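 Infected BALB/c bone marrow macrophages were stained with May-Grunwald-Giemsa and examined microscopically to determine the infection rate. Observations were made at 3, 6 and 24 h of exposure to antibiotic at 1x MIC or Cmax, or with no antibiotic.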

Listeria monocytogenes [8] = experiment: Antibacterial activity against extracellular Listeria monocytogenes EGDe assessed as reduction in bacterial count at four times of MIC after 6 hrs by time-kill study; type: functional; outline: as §1
Listeria monocytogenes [9] = experiment: Antibacterial activity against extracellular Listeria monocytogenes EGDe assessed as reduction in bacterial count at four times of MIC after 24 hrs by time-kill study; type: functional, organism-based; outline: as §1
Listeria monocytogenes [10] = experiment: Antibacterial activity against extracellular Listeria monocytogenes EGDe assessed as reduction in bacterial count at eight times of MIC after 6 hrs by time-kill study; type: functional; outline: as §1
Listeria monocytogenes [11] = experiment: Antibacterial activity against extracellular Listeria monocytogenes EGDe assessed as reduction in bacterial count at eight times of MIC after 24 hrs by time-kill study; type: functional, organism-based; outline: as §1
Listeria monocytogenes [12] = experiment: Antibacterial activity against intracellular Listeria monocytogenes EGDe infected in bone marrow-derived BALB/c mouse macrophage assessed as changes in morphology of intracellular bacteria observed to be ghostly, chained, and elongated at >= MIC after 48 hrs by microscopy; type: functional, organism-based

SMILES | Activity (Listeria monocytogenes [1]) | Activity (Listeria monocytogenes [2]) | Activity (Listeria monocytogenes [3]) | Activity (Listeria monocytogenes [4]) | Activity (Listeria monocytogenes [5]) | Activity (Listeria monocytogenes [6]) | Activity (Listeria monocytogenes [7]) | log10CFU/ml (Listeria monocytogenes [8]) | Activity (Listeria monocytogenes [9]) | log10CFU/ml (Listeria monocytogenes [10]) | Activity (Listeria monocytogenes [11]) | Activity (Listeria monocytogenes [12])
CC1(C)S[C@@H]2[C@H](NC(=O)[C@H](N)c3ccc(O)cc3)C(=O)N2[C@H]1C(=O)O | inactive | Active | Active | inactive | inactive | inactive | inactive | – | – | – | – | –
COc1c(N2C[C@@H]3CCCN[C@@H]3C2)c(F)cc2c(=O)c(C(=O)O)cn(C3CC3)c12 [MOXIFLOXACIN] | inactive | Active | – | Active | Active | Active | – | 3 | Active | 3 | Active | Active
